Sampled rows, rich in hits. Any-hit rate of the full collection: about 1.8%.
APOBEC3A inh = human APOBEC3A DNA deaminase inhibition | recombinant A3A, FAM/TAMRA ssDNA deamination fluorescence | hit rate 0.41% among 330,000 | inhibition, % at 20 µM | AID 493011;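 active means at least 40% inhibition at 20 µM here, with at most 30% in a related deaminase screen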
Target sequence (P31941 whole entry, looked up): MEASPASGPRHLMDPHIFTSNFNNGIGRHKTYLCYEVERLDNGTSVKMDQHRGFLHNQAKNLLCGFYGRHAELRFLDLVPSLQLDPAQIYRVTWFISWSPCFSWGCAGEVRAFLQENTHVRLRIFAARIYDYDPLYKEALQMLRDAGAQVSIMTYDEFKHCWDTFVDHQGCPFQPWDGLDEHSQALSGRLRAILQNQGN
TbMetRS inhib = Trypanosoma brucei MetRS inhibition | purified T. brucei MetRS, ATP depletion, Kinase-Glo luminescence | hit rate 0.4% among 360,000 | inhibition, % at 11.9 µM | AID 624268;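 active means inhibition above a per-plate cutoff of the control wells' mean inhibition plus 3 SD, cut at about 5.5% in these data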
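Test system – parasite MetRS enzyme · Reagent – substrates ATP, L-methionine and bulk Escherichia coli tRNA · Doses – 11.9 µM compound single dose, 0.9% DMSO · Times – 15 min enzyme-compound preincubation, 2 h reaction, 10 min detection, 25 °C · Signal – Kinase-Glo luminescence, ATP depletion format · Controls – DMSO-only wells as low control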
p-CIP stab down = p/CIP protein destabilization; Q05BA5; F442A p/CIP-EGFP cells, EGFP fluorescence, 16 h; decrease of EGFP signal, % at 10 µM; hit rate 0.01% among 290,000;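 active means EGFP signal decrease of at least 30% at 10 µM or well 3 SD below plate mean, unless failing retest; inactive means the rest, including hits failing retest or dose response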
APOBEC3G inh = blocks human APOBEC3G single-stranded DNA deamination. Q9HC16. recombinant A3G, ssDNA deamination FAM/TAMRA fluorescence. inhibition, % at 20 µM. hit rate 0.28% among 330,000;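 active means inhibition of at least 40% at 20 µM, with no more than 30% in the related APOBEC3A deaminase screen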
PHOSPHO1 block = blocks human PHOSPHO1 phosphatase activity. Q8TCT1. recombinant PHOSPHO1, absorbance phosphatase assay. inhibition, % at 13.3 µM. hit rate 1.1% among 290,000. AID 1565; in the data active means inhibition above about 60%
Target sequence (Q8TCT1 whole entry, looked up): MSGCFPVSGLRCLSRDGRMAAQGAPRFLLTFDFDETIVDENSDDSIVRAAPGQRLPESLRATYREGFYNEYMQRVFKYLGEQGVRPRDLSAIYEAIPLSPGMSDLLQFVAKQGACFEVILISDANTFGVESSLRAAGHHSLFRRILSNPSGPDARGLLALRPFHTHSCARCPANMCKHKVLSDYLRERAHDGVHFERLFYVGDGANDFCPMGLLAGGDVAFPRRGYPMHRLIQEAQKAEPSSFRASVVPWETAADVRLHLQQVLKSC
Hits are given with their value; i = inactive; nt = not tested or not shown.

SMILES	APOBEC3A inh	TbMetRS inhib	p-CIP stab down	APOBEC3G inh	PHOSPHO1 block
Clc1ccc(-c2nnc3sc(-c4ccc(Br)o4)nn23)c(Cl)c1	i	i	i	i	i
Cc1snc(SCC(=O)c2ccc([N+](=O)[O-])cc2)c1C#N	i	i	i	50	72
CCn1c(=S)[nH]c2cc(Cl)ccc21	i	i	i	i	i
COc1ccc(CNC(=O)c2cccc(S(=O)(=O)N3CCN(C)CC3)c2)cc1	i	i	i	i	i
COc1ccccc1-c1cccc(-c2nc(C(=O)N3CCCCC3)cc3c2[C@@H](CCO)N(S(=O)C(C)(C)C)C3)c1 (stereo not given in full)	nt	i	nt	nt	nt
O=C(c1ccc(F)cc1Cl)N(Cc1ccco1)C1CCS(=O)(=O)C1 (stereo not given)	i	i	nt	i	nt
O=C(O)CCN1C(=O)/C(=C/c2cn(-c3ccccc3)nc2-c2cccs2)SC1=S	i	i	i	i	78
COc1ccc(OCc2n[nH]c(=S)o2)cc1	i	i	i	i	88
O=[N+]([O-])/C(C(Cl)=C(Cl)Cl)=C(\Nc1ccc(F)cc1)n1cncn1	i	nt	i	i	93
CCCCNC(=O)[C@H]1C[C@H]1[C@@H](O)[C@H](CO)NC(=O)[C@H](COCc1ccccc1)NC(=O)OC(C)(C)C	i	i	i	i	i
CC1CN(S(=O)(=O)c2cccc(C(=O)Nc3cc(Cl)ccc3N3CCOCC3)c2)CC(C)O1 (stereo not given)	i	i	nt	i	nt
O=C(Cn1nnc(-c2ccccc2F)n1)NCc1ccco1	i	i	i	i	66
CCOC(=O)N1CCN(C(=O)CCn2c(=S)[nH]c3cc(OCC)c(OCC)cc3c2=O)CC1	i	nt	i	i	66
CN(C)c1ccc(NC(=O)c2cccc(N3C(=O)CCC3=O)c2)cc1	i	i	i	i	65.6
CCCCOc1ccc(Cc2n[nH]c(=S)n2N)cc1	i	i	i	i	79
O=C(c1ccccc1)N1CCCc2ccccc21	i	i	i	i	i
O=C(Cn1nnc2ccccc2c1=O)NCCc1ccccc1	i	i	i	i	i
Cc1ccc(NC(=O)NC2CCN(S(=O)(=O)c3ccc(F)cc3)CC2)cc1	i	i	i	i	i
O=C(NCCO)c1ccc2nc(-c3ccco3)c(-c3ccco3)nc2c1	i	i	i	i	74
O=C(CCN1C(=O)C2CCCCC2C1=O)Nc1nc(-c2ccccc2)cs1 (stereo not given)	i	i	i	i	i
COC(=O)c1ccc(NC(=O)CN2CCOCC2)cc1	i	i	i	i	74
CCN1C(=S)SC(=O)C1=C1C=C(C)N(Cc2ccco2)C(C)=C1	i	i	i	i	66
CSc1nnc(SCC2=NNC(=O)SC2)s1	i	i	i	i	i
Cc1ccccc1NC(=O)NCCCN1CCN(C2CCCCC2)CC1	i	i	i	i	i
COc1ccccc1CNC(=O)Cn1ccsc1=N	i	i	i	i	i
SMILES	APOBEC3A inh	TbMetRS inhib	p-CIP stab down	APOBEC3G inh	PHOSPHO1 block
Cc1ccc(CCNS(=O)(=O)c2ccc3c(c2)NC(=O)CCS3)cc1	i	i	i	i	i
Clc1ccc(Nc2nc(-c3ccncc3)cs2)cc1	i	i	nt	i	nt
COc1ccc(/C=C(/NC(=O)c2ccccc2)C(=O)N2CCCC2)cc1	i	i	i	i	i
COc1ccc(/C=N/Nc2ccccc2C(=O)O)cc1Cn1cc([N+](=O)[O-])cn1	i	i	i	i	60
Cc1ccccc1-c1cc(C(=O)N/N=C/c2cccnc2)c2ccccc2n1	i	i	i	i	66
Cc1ccc(C23CC4CC(CC(CN)(C4)C2)C3)cc1	nt	i	i	nt	60
CCCOc1ccc(-c2nc(=S)[nH][nH]2)cc1	i	i	i	i	95
Cc1nc(S(=O)(=O)Nc2ccccc2C(=O)NCC2CC2)cn1C	i	i	i	i	63
Nn1cc(-c2ccccc2)nc1SCC(=O)NCCN1C(=O)CSC1=O	i	i	i	i	82
CC1CCCC(C(=O)O)N1C(=O)CCS (stereo not given)	i	i	i	i	62.2
CCOC(=O)c1ccc2c(c1)nc(SC/C(O)=C(\C#N)c1nc3ccccc3[nH]1)n2CC	i	i	i	i	88
CCn1c(/N=C/c2ccccc2NS(=O)(=O)c2ccc(C)cc2)nc2ccccc21	nt	6.5	i	nt	i
S=c1[nH]nc(COc2ccccc2)n1C1CCCCC1	i	i	i	i	66
c1ccc2c(c1)OCC(c1nnc3sc(-c4cnccn4)nn13)O2 (stereo not given)	i	i	i	i	i
CC(=O)N(C(C)=O)c1ccc(Oc2ccc(Oc3ccc(N(C(C)=O)C(C)=O)cc3)cc2)cc1	nt	i	nt	nt	nt
CC(=O)/C(=N\Nc1ccc(C)cc1)N1CCOCC1	i	i	i	i	65
COc1cc(-c2nnc3sc(Cc4ccccc4)nn23)cc(OC)c1OC	i	i	i	i	70
O=C(CCc1cn2ccccc2n1)NC1CCCc2c1cnn2-c1ccccc1F (stereo not given)	i	i	i	i	75
Clc1ccccc1-c1nnc2sc(-c3ccc(Br)o3)nn12	i	i	i	i	79.7
CC(=O)c1ccc(N2CCN(C(=O)CCCn3c(=S)[nH]c4cc5c(cc4c3=O)OCO5)CC2)cc1	i	i	i	i	63
Cc1ccc(C)c(-n2c(-c3ccc4c(c3)OCO4)n[nH]c2=S)c1	i	i	i	i	96
COc1cc(NC(=O)CSc2nnc3c(C)cc4cc(C)cc(C)c4n23)c(C(=O)O)cc1OC	i	i	i	i	i
C=CCn1c(COc2ccccc2F)nnc1SCC(=O)Nc1cc2oc3ccccc3c2cc1OC	i	i	i	i	i
CCC(C)[C@H](NC(=O)C1CC(=O)N(c2ccc(OC)cc2)C1)C(=O)NC1CCCC1 (stereo not given in full)	i	i	i	i	i
COc1ccc(Br)cc1CNCC1CCCO1 (stereo not given)	i	i	i	i	i
SMILES	APOBEC3A inh	TbMetRS inhib	p-CIP stab down	APOBEC3G inh	PHOSPHO1 block
CCn1c2ccccc2c2cc(/C=C(/C#N)C(N)=S)ccc21	nt	i	nt	nt	nt
COCCn1c(C)cc(C(=O)CSc2ccc3ccccc3n2)c1C	i	i	i	i	69
Nc1ccc2nc(COc3ccccc3)[nH]c2c1	i	i	i	i	nt
CCCC(=O)Nc1sc(C(=O)OC)c(C)c1C(N)=O	i	i	i	i	77
COc1ccc(-c2nnc(SC3CCOC3=O)n2C2CCCCC2)cc1OC (stereo not given)	i	i	i	i	75.3
COC(=O)c1c(NC(=S)Nc2ccc(F)cc2[N+](=O)[O-])sc2c1CCCCC2	i	i	i	i	i
Cc1ccc(OCc2nnc(SCC(=O)CC(=O)Nc3ccccc3)o2)cc1	i	i	i	i	73
COc1ccc(/C=C2/SC(c3ccc(C)cc3)=NC2=O)cc1OC	i	i	i	i	74
COc1ccc(-n2c(=O)c3c4c(sc3n3c(=S)[nH]nc23)CCC4)cc1	i	i	i	i	i
CC(C)n1c(=S)[nH]c2scc(-c3cccs3)c2c1=O	i	i	i	i	i
CCN1C[C@@H]2[C@@H]3C(=O)N(Cc4ccccc4)C(=O)[C@@H]3[C@](C)(C1=O)N2C(=O)c1ccc(Br)cc1	nt	i	nt	nt	nt
Cc1ccc(N2C(=O)CC(Sc3ncn[nH]3)C2=O)cc1C (stereo not given)	i	i	i	i	105
Cc1ccc(Nc2nc(/N=C/NO)n[nH]2)cc1C	i	i	i	i	65
Cc1cc(C(=O)Nc2ccccc2Cc2ccccc2)no1	i	i	i	i	66
COc1cccc(OC)c1/C(O)=C(\C#N)c1nc2ccccc2[nH]1	i	i	i	i	60
COc1cc(N2C(=O)C=CC2=O)ccc1N1C(=O)C=CC1=O	nt	i	nt	nt	nt
CCN1CCN(c2ccc(S(=O)(=O)N3CCCCC3)cc2NC(=O)COc2ccc(Cl)cc2)CC1	i	i	nt	i	nt

Screens (PubChem BioAssay)
